Reference: article PMC3546530 (Cancer prevention research (Philadelphia, Pa.), 2012)
Read-outs that look alike come from different tables or passages of the source.

Legend:
[1] = tested on: HT-29, SW480, and HCT 116 colon tumor cell lines; assay: Growth assay; format: cell-based; conditions: Homo sapiens, 72 h, read-out: growth inhibition IC50
How it was run: (§1)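 Colon tumor cells were kept in RPMI-1640 with 5% FBS and 4 mmol/L glutamine at 37° C, 5% CO2. They were plated at 5,000 per well, left to adhere overnight, and exposed for 72 h to a 2-log range of test compound. Viability was measured as ATP content by CellTiter-Glo, relative to vehicle.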

purified ovine COX-1 = purified ovine COX-1 (Ovis aries, UniProt P05979); assay: COX-1 colorimetric activity assay; format: biochemical
purified ovine COX-1, sequence (P05979 25-600): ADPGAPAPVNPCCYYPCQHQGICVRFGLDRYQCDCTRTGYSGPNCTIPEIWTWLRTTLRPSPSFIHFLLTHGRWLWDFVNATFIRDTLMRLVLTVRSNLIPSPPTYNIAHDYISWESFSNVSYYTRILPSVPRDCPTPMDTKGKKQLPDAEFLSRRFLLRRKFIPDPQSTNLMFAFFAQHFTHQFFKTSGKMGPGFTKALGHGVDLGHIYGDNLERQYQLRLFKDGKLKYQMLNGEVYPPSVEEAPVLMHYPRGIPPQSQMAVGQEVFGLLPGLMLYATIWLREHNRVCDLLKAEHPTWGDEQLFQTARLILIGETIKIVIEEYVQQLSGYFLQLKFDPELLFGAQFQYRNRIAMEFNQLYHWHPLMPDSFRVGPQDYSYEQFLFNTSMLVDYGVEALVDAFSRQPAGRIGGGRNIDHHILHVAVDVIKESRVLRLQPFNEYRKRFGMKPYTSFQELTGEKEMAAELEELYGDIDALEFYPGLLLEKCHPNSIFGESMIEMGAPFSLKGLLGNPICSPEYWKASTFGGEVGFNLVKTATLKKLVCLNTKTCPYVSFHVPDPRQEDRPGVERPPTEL

[2] = tested on: LPS-stimulated U937 promonocytic cells; assay: PGE2 production assay; format: cell-based, human
How it was run: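 U937 promonocytic cells were differentiated with 10 nmol/L PMA for 48 h, washed, and plated at 1.0 × 10^6 cells per well to adhere overnight. They were stimulated with 10 μg/mL LPS and treated with test compound for 24 h. PGE2 in supernatants was measured by HTRF competitive FRET between a PGE2–d2 conjugate and an anti-PGE2 antibody.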

[3] = tested on: HCT 116 colon tumor cells; assay: Apoptosis assay; format: cell-based, human; conditions: 24 hours, vehicle 3%
How it was run: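 HCT 116 cells were seeded at 1 × 10^6 per 10-cm dish and grown 48 h, then treated with test compound or vehicle for 24 h. Floating and attached cells were pooled, fixed in 10% neutral buffered formalin on ice for 15 min, and stained for DNA strand breaks by APO-BrdU TUNEL with AlexaFluor-488. TUNEL-positive cells were counted by flow cytometry, ≥5,000 events, in triplicate.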

[4] = tested on: total cGMP hydrolysis in HT-29 whole-cell lysates; assay: cGMP PDE activity in tumor cell lysate; format: biochemical, human; conditions: read-out: total cGMP hydrolysis IC50; HT-29 whole-cell lysate
How it was run: (§2)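 HT-29 cells were lysed in PDE activity buffer (20 mmol/L Tris-acetate, 5 mmol/L Mg acetate, 1 mmol/L EGTA, 1.0% Triton X-100, 50 mmol/L NaF, protease inhibitors, pH 7.4). Lysate protein was titrated to the mid portion of the activity curve.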

[5] = tested on: total cAMP hydrolysis in HT-29 whole-cell lysates; assay: cAMP PDE activity in tumor cell lysate; format: biochemical, human; conditions: read-out: total cAMP hydrolysis IC50; HT-29 whole-cell lysate
How it was run: as §2

tumor cell growth = conditions: cited from earlier work
[6] = tested on: β-catenin in HCT 116 cells; assay: β-Catenin levels; format: cell-based, human; conditions: HCT 116, 100 μmol/L
How it was run: (§3)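 Cells were lysed in ice-cold membrane lysis buffer (Triton X-100, MgCl2, KCl, DTT, HEPES, NaF, protease inhibitors) or in nuclear lysis buffer (HEPES, NaCl, EDTA, 25% glycerol). Nuclear lysates were kept at 4° C with vortexing every 5 min for 1 h, then centrifuged. Protein was measured by Lowry, separated by 12% SDS-PAGE and moved to nitrocellulose. Blots were blocked in 5% BSA/0.05% Tween 20, probed with primary antibody overnight at 4° C and HRP secondary for 1 h, and read by ECL.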

PDE5 = conditions: cited from earlier work
purified ovine COX-2 = purified ovine COX-2 (Ovis aries, UniProt P79208); assay: COX-2 colorimetric activity assay; format: biochemical
purified ovine COX-2, sequence (P79208 17-603): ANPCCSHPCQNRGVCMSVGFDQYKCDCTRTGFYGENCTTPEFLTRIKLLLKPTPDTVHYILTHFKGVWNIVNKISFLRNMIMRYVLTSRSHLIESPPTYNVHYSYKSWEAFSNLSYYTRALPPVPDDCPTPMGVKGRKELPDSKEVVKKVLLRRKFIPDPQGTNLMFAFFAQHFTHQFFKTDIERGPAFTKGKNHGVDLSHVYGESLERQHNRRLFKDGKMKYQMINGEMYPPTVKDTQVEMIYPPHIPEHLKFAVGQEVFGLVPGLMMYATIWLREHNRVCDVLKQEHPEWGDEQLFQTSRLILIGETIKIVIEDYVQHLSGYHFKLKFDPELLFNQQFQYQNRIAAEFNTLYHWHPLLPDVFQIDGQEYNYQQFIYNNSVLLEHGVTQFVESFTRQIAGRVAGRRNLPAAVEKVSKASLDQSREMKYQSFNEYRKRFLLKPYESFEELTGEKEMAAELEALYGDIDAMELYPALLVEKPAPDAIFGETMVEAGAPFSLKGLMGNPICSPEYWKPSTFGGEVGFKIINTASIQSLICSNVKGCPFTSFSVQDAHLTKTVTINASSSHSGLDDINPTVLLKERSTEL

[7] = tested on: HCT 116 colon tumor cells; assay: Proliferation assay; format: cell-based; conditions: Homo sapiens, HCT-116, 24 h, read-out: inhibition of cell proliferation
How it was run: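 HCT 116 cells were seeded at 1.5 × 10^6 per 10-cm dish overnight, then serum-starved for 24 h. Test compound or vehicle (0.1% DMSO) was added in RPMI-1640 with 5% serum for 4 h, followed by 16 μmol/L EdU (final) for a further 18 h. EdU incorporation was read with Click-iT Alexa Fluor 488 by flow cytometry, ≥5,000 events, in triplicate.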

PDE1A = PDE1A (Homo sapiens, UniProt P54750); assay: Recombinant PDE isozyme assay; format: biochemical
PDE1A, sequence (P54750 whole entry): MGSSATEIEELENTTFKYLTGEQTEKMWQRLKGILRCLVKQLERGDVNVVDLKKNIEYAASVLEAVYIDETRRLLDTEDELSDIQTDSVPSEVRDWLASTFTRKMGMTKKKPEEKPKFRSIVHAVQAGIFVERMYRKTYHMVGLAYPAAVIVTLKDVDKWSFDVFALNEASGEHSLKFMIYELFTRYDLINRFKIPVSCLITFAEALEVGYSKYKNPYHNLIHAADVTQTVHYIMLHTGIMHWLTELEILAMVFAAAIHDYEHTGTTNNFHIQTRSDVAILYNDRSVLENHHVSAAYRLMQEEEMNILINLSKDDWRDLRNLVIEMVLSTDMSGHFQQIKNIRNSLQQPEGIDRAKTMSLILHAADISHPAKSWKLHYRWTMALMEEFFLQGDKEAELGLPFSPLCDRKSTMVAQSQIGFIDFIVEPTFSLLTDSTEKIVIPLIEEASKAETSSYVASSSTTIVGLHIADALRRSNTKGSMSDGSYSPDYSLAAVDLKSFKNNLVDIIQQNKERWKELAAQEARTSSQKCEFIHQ
How it was run: (§4)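 Purified recombinant human PDE isozymes were assayed by IMAP fluorescence polarization, in which binding of hydrolysed nucleotide to immobilised metal complexes raises polarization.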

PDE1B = PDE1B (Homo sapiens, UniProt Q01064); assay: Recombinant PDE isozyme assay; format: biochemical
PDE1B, sequence (Q01064 whole entry): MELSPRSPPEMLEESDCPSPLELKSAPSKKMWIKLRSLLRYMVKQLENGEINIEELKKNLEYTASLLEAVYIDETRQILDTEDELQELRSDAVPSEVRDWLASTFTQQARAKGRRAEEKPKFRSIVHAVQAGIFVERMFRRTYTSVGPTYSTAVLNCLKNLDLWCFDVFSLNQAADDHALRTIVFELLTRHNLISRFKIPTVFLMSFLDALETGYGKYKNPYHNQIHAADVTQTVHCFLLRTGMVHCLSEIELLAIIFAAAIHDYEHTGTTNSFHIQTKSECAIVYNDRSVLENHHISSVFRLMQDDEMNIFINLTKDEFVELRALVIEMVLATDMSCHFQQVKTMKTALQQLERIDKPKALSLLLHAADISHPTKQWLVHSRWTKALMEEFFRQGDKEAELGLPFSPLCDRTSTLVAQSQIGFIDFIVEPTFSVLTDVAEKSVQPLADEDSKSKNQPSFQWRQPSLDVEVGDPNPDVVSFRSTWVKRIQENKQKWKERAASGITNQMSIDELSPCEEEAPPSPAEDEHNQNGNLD
How it was run: as §4

PDE1C = PDE1C (Homo sapiens, UniProt Q14123); assay: Recombinant PDE isozyme assay; format: biochemical
PDE1C, sequence (Q14123 whole entry): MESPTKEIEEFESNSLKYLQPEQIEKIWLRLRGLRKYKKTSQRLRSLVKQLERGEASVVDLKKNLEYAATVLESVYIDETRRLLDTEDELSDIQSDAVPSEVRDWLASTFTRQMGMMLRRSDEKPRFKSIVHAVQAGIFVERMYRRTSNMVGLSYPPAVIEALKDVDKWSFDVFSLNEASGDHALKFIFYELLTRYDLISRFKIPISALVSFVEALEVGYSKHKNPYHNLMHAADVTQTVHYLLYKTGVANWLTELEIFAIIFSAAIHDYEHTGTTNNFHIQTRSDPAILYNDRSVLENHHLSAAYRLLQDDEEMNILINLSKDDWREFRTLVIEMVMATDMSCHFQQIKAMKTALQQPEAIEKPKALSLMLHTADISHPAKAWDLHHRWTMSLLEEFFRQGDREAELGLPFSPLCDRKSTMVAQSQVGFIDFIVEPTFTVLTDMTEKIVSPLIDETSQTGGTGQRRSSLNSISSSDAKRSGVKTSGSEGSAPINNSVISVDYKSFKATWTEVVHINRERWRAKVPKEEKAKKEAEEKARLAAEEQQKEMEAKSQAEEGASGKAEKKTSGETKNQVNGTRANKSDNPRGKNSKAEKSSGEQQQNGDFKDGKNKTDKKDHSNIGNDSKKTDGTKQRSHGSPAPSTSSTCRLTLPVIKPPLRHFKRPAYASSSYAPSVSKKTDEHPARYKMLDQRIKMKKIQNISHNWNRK
How it was run: as §4

PDE2A = PDE2A (Homo sapiens, UniProt O00408); assay: Recombinant PDE isozyme assay; format: biochemical
PDE3A = PDE3A (Homo sapiens, UniProt Q14432); assay: Recombinant PDE isozyme assay; format: biochemical
How it was run: as §4

PDE3B = PDE3B (Homo sapiens, UniProt Q13370); assay: Recombinant PDE isozyme assay; format: biochemical
PDE3B, sequence (Q13370 whole entry): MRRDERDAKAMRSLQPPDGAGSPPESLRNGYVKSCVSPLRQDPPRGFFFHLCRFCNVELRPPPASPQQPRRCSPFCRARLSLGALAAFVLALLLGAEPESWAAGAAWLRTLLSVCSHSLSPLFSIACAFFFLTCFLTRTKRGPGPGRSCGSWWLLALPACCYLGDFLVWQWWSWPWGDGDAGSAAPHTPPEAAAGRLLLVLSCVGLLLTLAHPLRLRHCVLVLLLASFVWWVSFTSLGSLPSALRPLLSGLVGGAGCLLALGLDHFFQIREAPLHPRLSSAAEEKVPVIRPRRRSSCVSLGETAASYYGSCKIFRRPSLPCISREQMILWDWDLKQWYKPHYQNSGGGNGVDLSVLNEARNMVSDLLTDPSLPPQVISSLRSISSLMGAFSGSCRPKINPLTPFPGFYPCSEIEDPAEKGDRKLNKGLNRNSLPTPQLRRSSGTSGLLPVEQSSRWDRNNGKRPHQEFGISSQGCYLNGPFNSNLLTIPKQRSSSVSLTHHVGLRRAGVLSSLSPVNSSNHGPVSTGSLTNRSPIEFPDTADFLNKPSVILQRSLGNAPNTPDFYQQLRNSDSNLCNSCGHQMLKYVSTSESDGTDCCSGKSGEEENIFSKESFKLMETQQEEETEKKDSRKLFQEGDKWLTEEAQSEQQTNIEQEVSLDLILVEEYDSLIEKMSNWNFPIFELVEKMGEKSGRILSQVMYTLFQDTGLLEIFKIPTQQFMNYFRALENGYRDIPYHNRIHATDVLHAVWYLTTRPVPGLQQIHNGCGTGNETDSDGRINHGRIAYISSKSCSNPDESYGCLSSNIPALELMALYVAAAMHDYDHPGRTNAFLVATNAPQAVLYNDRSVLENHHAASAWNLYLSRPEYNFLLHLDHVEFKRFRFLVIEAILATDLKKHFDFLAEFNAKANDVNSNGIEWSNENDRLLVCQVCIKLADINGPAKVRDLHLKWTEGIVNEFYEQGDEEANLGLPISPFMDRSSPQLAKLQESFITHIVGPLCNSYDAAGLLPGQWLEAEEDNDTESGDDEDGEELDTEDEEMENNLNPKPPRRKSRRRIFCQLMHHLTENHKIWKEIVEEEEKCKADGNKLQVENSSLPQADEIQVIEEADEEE
How it was run: as §4

PDE4B = PDE4B (Homo sapiens, UniProt Q07343); assay: Recombinant PDE isozyme assay; format: biochemical
How it was run: as §4

[8] = molecular target: PDE5A (purified recombinant PDE5) (Homo sapiens, UniProt O76074); assay: Recombinant PDE isozyme assay; format: biochemical
How it was run: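 IMAP fluorescence polarization assay run on recombinant enzyme per kit instructions. Substrates: TAMRA-cGMP or fluorescein-cAMP, each at 50 nmol/L final. Hydrolysed cyclic nucleotide binds immobilized metal coordination complexes, raising polarization.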

PDE6C = PDE6C (Homo sapiens, UniProt P51160); assay: Recombinant PDE isozyme assay; format: biochemical
How it was run: as §4

PDE7A = PDE7A (Homo sapiens, UniProt Q13946); assay: Recombinant PDE isozyme assay; format: biochemical
How it was run: as §4

PDE8A = PDE8A (Homo sapiens, UniProt O60658); assay: Recombinant PDE isozyme assay; format: biochemical
How it was run: as §4

PDE9A = PDE9A (Homo sapiens, UniProt O76083); assay: Recombinant PDE isozyme assay; format: biochemical
How it was run: as §4

PDE11A = PDE11A (Homo sapiens, UniProt Q9HCR9); assay: Recombinant PDE isozyme assay; format: biochemical
PDE11A, sequence (Q9HCR9 whole entry): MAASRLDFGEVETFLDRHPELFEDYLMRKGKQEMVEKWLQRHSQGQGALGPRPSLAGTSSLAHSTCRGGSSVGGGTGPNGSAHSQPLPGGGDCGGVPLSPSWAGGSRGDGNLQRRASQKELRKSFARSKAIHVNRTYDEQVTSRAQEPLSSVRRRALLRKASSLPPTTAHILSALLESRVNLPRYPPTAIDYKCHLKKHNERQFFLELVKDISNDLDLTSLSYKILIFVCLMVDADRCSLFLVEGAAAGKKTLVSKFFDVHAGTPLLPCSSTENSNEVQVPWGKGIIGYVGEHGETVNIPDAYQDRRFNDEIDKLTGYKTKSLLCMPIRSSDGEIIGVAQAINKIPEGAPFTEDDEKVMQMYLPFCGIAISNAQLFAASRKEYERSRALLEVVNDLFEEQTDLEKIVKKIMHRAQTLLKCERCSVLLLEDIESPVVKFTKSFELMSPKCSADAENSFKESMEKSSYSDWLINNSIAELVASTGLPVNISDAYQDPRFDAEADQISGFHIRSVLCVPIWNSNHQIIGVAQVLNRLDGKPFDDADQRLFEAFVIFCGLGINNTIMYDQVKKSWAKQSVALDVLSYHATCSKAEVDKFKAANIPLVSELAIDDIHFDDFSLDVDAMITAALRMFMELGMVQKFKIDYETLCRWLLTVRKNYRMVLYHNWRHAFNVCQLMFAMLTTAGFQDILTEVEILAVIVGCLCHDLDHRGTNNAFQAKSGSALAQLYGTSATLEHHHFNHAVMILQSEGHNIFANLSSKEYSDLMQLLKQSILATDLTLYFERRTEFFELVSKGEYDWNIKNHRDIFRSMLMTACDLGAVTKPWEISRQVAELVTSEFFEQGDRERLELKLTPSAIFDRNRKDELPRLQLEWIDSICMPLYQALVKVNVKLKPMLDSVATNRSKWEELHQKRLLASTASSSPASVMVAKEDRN
How it was run: as §4

[9] = tested on: HCT 116 colon tumor cells; assay: Growth assay; format: cell-based; conditions: Homo sapiens, HCT-116, read-out: growth inhibition IC50
How it was run: as §1

HT-29 colon tumor cells = assay: Growth assay; format: cell-based; conditions: Homo sapiens, HT-29, read-out: growth inhibition IC50
How it was run: as §1

[10] = tested on: normal fetal human colonocytes (FHC); assay: Growth assay; format: cell-based
[11] = tested on: intracellular cGMP in HEK293 cells; assay: Intracellular cGMP levels; format: cell-based, human; conditions: HEK293, 50 μmol/L SNP plus 1, 3, or 10 μmol/L compound
[12] = tested on: PKG (VASP phosphorylation) in HT-29 cells; assay: PKG activation; format: cell-based, human; conditions: HT-29, 5 μmol/L; remained elevated for 5 hours
[13] = tested on: nuclear β-catenin in HT-29 cells; assay: Nuclear β-catenin levels; format: cell-based, human
How it was run: as §3

survivin in HT-29 cells = assay: Survivin expression; format: cell-based, human; conditions: 10 μmol/L, slightly longer duration than β-catenin decrease
How it was run: as §3

[14] = tested on: cleaved caspase-3 in HT-29 cells; assay: Caspase-3 cleavage; format: cell-based, human; conditions: HT-29, 10 μmol/L
How it was run: as §3

[15] = tested on: β-catenin–mediated Tcf transcriptional activity in HCT 116 cells; assay: TOP/FOP-flash Tcf luciferase reporter assay; format: cell-based, human; conditions: HCT 116, 24 hours
How it was run: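 HCT 116 cells in 24-well plates were cotransfected with 0.1 μg TOP-flash (wild-type Tcf sites) or FOP-flash (mutated sites, nonspecific control) plus 0.1 μg β-galactosidase vector. After 24 h treatment with test compound, luciferase activity was measured and normalised to β-galactosidase activity.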

For `CSc1ccc(/C=C2/C(C)=C(CC(=O)O)c3cc(F)ccc32)cc1` [sulindac sulfide, Sulindac sulfide, reference compound], the IC50 [1] was 90 to 120 µM, the IC50 (purified ovine COX-1; read-out: COX-1 inhibition IC50, purified ovine COX-1) was 2 µM and the IC50 ([2]; Homo sapiens, U-937, 24 h, read-out: suppression of PGE2 production IC50) was 0.7 µM. The “apoptotic (TUNEL-positive) cells” value ([3]; 100 μmol/L) was 12%, the IC50 [4] was 49 µM and the IC50 [5] was 133 µM.

For `CCCc1nn(C)c2c(=O)[nH]c(-c3cc(S(=O)(=O)N4CCN(C)CC4)ccc3OCC)nc12` [sildenafil], the “tumor cell growth inhibitory activity” value (tumor cell growth) is given as “completely inactive”.

In the case of `Nc1nc2c(nc(Br)n2[C@@H]2O[C@@H]3COP(=O)(O)O[C@H]3[C@H]2O)c(=O)[nH]1` [8-bromo-cGMP], the “effect on β-catenin levels” value [6] is reported as “suppress β-catenin levels”.

For `CN1CC(=O)N2[C@H](c3ccc4c(c3)OCO4)c3[nH]c4ccccc4c3C[C@@H]2C1=O` [tadalafil], the “concentrations required to inhibit tumor cell growth” value (tumor cell growth) is listed as “micromolar levels” and the “concentrations required to inhibit PDE5 in cell-free assays” value (PDE5) is listed as “nanomolar levels”.

With `CC1=C(CCNCc2ccccc2)c2cc(F)ccc2/C1=C\c1ccc([S+](C)[O-])cc1` (stereo not drawn) [SBA, (Z)-N-benzyl-2-(5-fluoro-2-methyl-1-(4-(methylsulfinyl)benzylidene)-1H-inden-3-yl)ethanamine] the IC50 [1] was 3 to 5 µM, the IC50 (purified ovine COX-1) was > 200 µM and the IC50 (purified ovine COX-2) was > 200 µM. The “suppression of PGE2 production” value ([2]; LPS 10 μg/mL, 24 hours treatment) was “ineffective”, the inhibition at 50 µM [7] was 86% and the “apoptotic (TUNEL-positive) cells” value ([3]; 50 μmol/L) was 75%. The IC50 [4] was 8 µM, the IC50 [5] was > 200 µM and the IC50 (PDE1A) was > 100 µM. For the same compound, the IC50 (PDE1A; read-out: cAMP IC50, PDE 1A, cAMP substrate) was > 100 µM, the IC50 (PDE1B) was > 100 µM and the IC50 (PDE1B; read-out: cAMP IC50, PDE 1B, cAMP substrate) was > 100 µM. The IC50 (PDE1C) was > 100 µM, the IC50 (PDE1C; read-out: cAMP IC50, PDE 1C, cAMP substrate) was > 100 µM and the IC50 (PDE2A) was > 100 µM. The IC50 (PDE2A; read-out: cAMP IC50, PDE 2A, cAMP substrate) was > 100 µM, the IC50 (PDE3A) was > 100 µM and the IC50 (PDE3A; read-out: cAMP IC50, PDE 3A, cAMP substrate) was > 100 µM. The IC50 (PDE3B) was > 100 µM, the IC50 (PDE3B; read-out: cAMP IC50, PDE 3B, cAMP substrate) was > 100 µM and the IC50 (PDE4B) was 75 µM. The IC50 [8] was 9 µM, the IC50 (PDE6C) was > 100 µM and the IC50 (PDE7A) was > 100 µM. The IC50 (PDE8A) was > 100 µM, the IC50 (PDE9A) was > 100 µM and the IC50 (PDE11A) was > 100 µM. For the same compound, the IC50 (PDE11A; read-out: cAMP IC50, PDE 11A, cAMP substrate) was > 100 µM, the IC50 [9] was 5 µM and the IC50 (HT-29 colon tumor cells) was 5 µM. The “fold higher IC50 in FHC than in colon tumor cell lines” value ([10]; FHC vs HT-29 and HCT 116) was > 6 fold, the IC50 ([10]; Homo sapiens, read-out: growth inhibition IC50) was 33 µM and the “effect on intracellular cGMP (luminescence)” value [11] was “rapid and sustained increase in luminescence”. For the same compound, the “time to increased phospho-VASP levels” value [12] was ≤ 1 h, the “time to reduced nuclear levels of β-catenin” value [13] was ≤ 1 h and the expression of survivin (survivin in HT-29 cells) was “decreased”. For the same compound, the “levels of cleaved caspase-3” value [14] was “increased” and the “β-catenin–mediated Tcf transcriptional activity” value [15] was “significant decrease”.
